In ChEMBL document CHEMBL1126691, “Application of the hypersurface iterative projection method to bicyclic pyrazolidinone antibacterial agents” (1993):

system: Pseudomonas; experiment: Minimum inhibitory concentration against Pseudomonas species.; type: functional
How it was run: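 MIC in µg/mL, determined by the 2-fold serial agar dilution method. These readings were excluded from the geometric-mean MIC used for the QSAR analysis.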

MIC | Compound
> 128 µg/mL | CO/N=C(\C(=O)NC1CN2CC(S(C)(=O)=O)=C(C(=O)O)N2C1=O)c1csc(N)n1 (stereo unspecified)
> 128 µg/mL | CO/N=C(\C(=O)N[C@H]1CN2CC(C#N)=C(C(=O)O)N2C1=O)c1csc(N)n1
> 128 µg/mL | CO/N=C(\C(=O)N[C@H]1CN2CC(C(=O)OCc3ccccc3)=C(C(=O)O)N2C1=O)c1csc(N)n1
> 128 µg/mL | CO/N=C(\C(=O)N[C@H]1CN2CC(S(=O)(=O)c3ccccc3)=C(C(=O)O)N2C1=O)c1csc(N)n1
> 128 µg/mL | CO/N=C(\C(=O)N[C@H]1CN2CC(NC(=O)OC)=C(C(=O)O)N2C1=O)c1csc(N)n1
> 128 µg/mL | CO/N=C(\C(=O)N[C@H]1CN2CC(S(=O)(=O)N(C)C)=C(C(=O)O)N2C1=O)c1csc(N)n1
> 128 µg/mL | CO/N=C(\C(=O)N[C@H]1CN2CC(C(=O)c3ccccc3)=C(C(=O)O)N2C1=O)c1csc(N)n1
> 128 µg/mL | CO/N=C(\C(=O)N[C@H]1CN2CC(C(C)=O)=C(C(=O)O)N2C1=O)c1csc(N)n1
> 128 µg/mL | CO/N=C(\C(=O)N[C@H]1CN2CC=C(C(=O)O)N2C1=O)c1csc(N)n1
> 128 µg/mL | CO/N=C(\C(=O)N[C@H]1CN2CC(c3cccs3)=C(C(=O)O)N2C1=O)c1csc(N)n1
> 128 µg/mL | CO/N=C(\C(=O)N[C@H]1CN2CC(C(=O)CF)=C(C(=O)O)N2C1=O)c1csc(N)n1
> 128 µg/mL | CO/N=C(\C(=O)N[C@H]1CN2CC(SC)=C(C(=O)O)N2C1=O)c1csc(N)n1
> 128 µg/mL | CO/N=C(\C(=O)N[C@H]1CN2CC(C(=O)O)=C(C(=O)O)N2C1=O)c1csc(N)n1
> 128 µg/mL | CO/N=C(\C(=O)N[C@H]1CN2CC(C(F)(F)F)=C(C(=O)O)N2C1=O)c1csc(N)n1
> 128 µg/mL | CO/N=C(\C(=O)N[C@H]1CN2CC(Sc3nnnn3C)=C(C(=O)O)N2C1=O)c1csc(N)n1
> 128 µg/mL | CO/N=C(\C(=O)N[C@H]1CN2CC(C(=O)Nc3ccccc3)=C(C(=O)O)N2C1=O)c1csc(N)n1
> 128 µg/mL | CO/N=C(\C(=O)N[C@H]1CN2CC(S(=O)(=O)CCNC(C)=O)=C(C(=O)O)N2C1=O)c1csc(N)n1

MIC | Compound
> 128 µg/mL | CO/N=C(\C(=O)N[C@H]1CN2CC(c3ccccn3)=C(C(=O)O)N2C1=O)c1csc(N)n1
> 128 µg/mL | CCS(=O)(=O)C1=C(C(=O)O)N2C(=O)[C@@H](NC(=O)/C(=N\OC)c3csc(N)n3)CN2C1
> 128 µg/mL | CO/N=C(\C(=O)N[C@H]1CN2CC(c3ccccc3)=C(C(=O)O)N2C1=O)c1csc(N)n1
> 128 µg/mL | CCOC(=O)C1=C(C(=O)O)N2C(=O)[C@@H](NC(=O)/C(=N\OC)c3csc(N)n3)CN2C1
> 128 µg/mL | CCC(=O)C1=C(C(=O)O)N2C(=O)[C@@H](NC(=O)/C(=N\OC)c3csc(N)n3)CN2C1
> 128 µg/mL | CCCOC(=O)C1=C(C(=O)O)N2C(=O)[C@@H](NC(=O)/C(=N\OC)c3csc(N)n3)CN2C1
> 128 µg/mL | CO/N=C(\C(=O)N[C@H]1CN2CC(S(=O)(=O)c3c(C)noc3C)=C(C(=O)O)N2C1=O)c1csc(N)n1
> 128 µg/mL | CNC(=O)C1=C(C(=O)O)N2C(=O)[C@@H](NC(=O)/C(=N\OC)c3csc(N)n3)CN2C1
> 128 µg/mL | CO/N=C(\C(=O)N[C@H]1CN2CC(Sc3nnc(C)s3)=C(C(=O)O)N2C1=O)c1csc(N)n1
> 128 µg/mL | C=CCO/N=C/C1=C(C(=O)O)N2C(=O)[C@@H](NC(=O)/C(=N\OC)c3csc(N)n3)CN2C1
> 128 µg/mL | CO/N=C(\C(=O)N[C@H]1CN2CC(/C=N/OC)=C(C(=O)O)N2C1=O)c1csc(N)n1
> 128 µg/mL | CO/N=C(\C(=O)N[C@H]1CN2CC(C(=O)C(F)(F)F)=C(C(=O)O)N2C1=O)c1csc(N)n1
> 128 µg/mL | CO/N=C(\C(=O)N[C@H]1CN2CC(c3ccncc3)=C(C(=O)O)N2C1=O)c1csc(N)n1
> 128 µg/mL | CO/N=C(\C(=O)N[C@H]1CN2CC(C(=O)OC)=C(C(=O)O)N2C1=O)c1csc(N)n1
> 128 µg/mL | C=CC1=C(C(=O)O)N2C(=O)[C@@H](NC(=O)/C(=N\OC)c3csc(N)n3)CN2C1
> 128 µg/mL | CO/N=C(\C(=O)N[C@H]1CN2CC(/C=N/OCCc3ccccc3)=C(C(=O)O)N2C1=O)c1csc(N)n1
> 128 µg/mL | CO/N=C(\C(=O)N[C@H]1CN2CC(COC(C)=O)=C(C(=O)O)N2C1=O)c1csc(N)n1

Compound | MIC
CCOP(=O)(OCC)C1=C(C(=O)O)N2C(=O)[C@@H](NC(=O)/C(=N\OC)c3csc(N)n3)CN2C1 | > 128 µg/mL
CO/N=C(\C(=O)N[C@H]1CN2CC(P(=O)(OC)OC)=C(C(=O)O)N2C1=O)c1csc(N)n1 | > 128 µg/mL
